Results taken from ChEMBL document CHEMBL1152892, “Synthesis and biological evaluation of 3,6-disubstituted [1,2,4]triazolo[3,4-b][1,3,4]thiadiazole derivatives as a novel class of potential anti-tumor agents” (Eur J Med Chem, 2009).
Activity calls are given as the source filed them. The rule behind the calls is not given here.

Experiments:
[1] = target: Cyclin-dependent kinase 1/cyclin B1 (Homo sapiens, UniProt P06493); assay: Inhibition of CDK1/Cyclin B; type: protein-complex assay
[2] = target: Cyclin-dependent kinase 2 (Homo sapiens, UniProt P24941); assay: Inhibition of CDK2/Cyclin A
[3] = Inhibition of CDK4/Cyclin D
HOP-62 = assay: Cytotoxicity against human HOP62 cells after 48 hrs by sulforhodamine B assay; type: functional
Procedure, shortened: (§1)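 NCI human tumor panel. Cells in RPMI 1640 with 5% FBS and 2 mM L-glutamine, 5000–40,000 cells/well by growth characteristics, 24 h preincubation at 37 °C. Compound added at time zero at five 10-fold dilutions, top concentration agent-dependent. Incubated 48 h (5% CO2, 100% humidity), then sulforhodamine B stain and plate-reader OD. GI50 and TGI are the concentrations giving 50% and total growth inhibition, in µM.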

CAKI-1 = assay: Cytotoxicity against human Caki1 cells after 48 hrs by sulforhodamine B assay; type: functional; procedure, shortened: as §1
SR = assay: Cytotoxicity against human SR cells after 48 hrs by sulforhodamine B assay; type: functional; procedure, shortened: as §1
BT-549 = assay: Cytotoxicity against human BT549 cells after 48 hrs by sulforhodamine B assay; type: functional; details: for GI50: BT-549, 48 h; procedure, shortened: as §1
ACHN = assay: Cytotoxicity against human ACHN cells after 48 hrs by sulforhodamine B assay; type: functional; procedure, shortened: as §1
KM12 = assay: Cytotoxicity against human KM12 cells after 48 hrs by sulforhodamine B assay; type: functional; details: for GI50: KM12, 48 h; procedure, shortened: as §1
SNB-75 = assay: Cytotoxicity against human SNB75 cells after 48 hrs by sulforhodamine B assay; type: functional; procedure, shortened: as §1
RPMI8266 = assay: Cytotoxicity against human […] cells after 48 hrs by sulforhodamine B assay; type: functional; procedure, shortened: as §1
TK-10 = assay: Cytotoxicity against human TK10 cells after 48 hrs by sulforhodamine B assay; type: functional; procedure, shortened: as §1
SF-539 = assay: Cytotoxicity against human SF539 cells after 48 hrs by sulforhodamine B assay; type: functional; procedure, shortened: as §1
A498 = assay: Cytotoxicity against human A498 cells after 48 hrs by sulforhodamine B assay; type: functional; procedure, shortened: as §1
HCC 2998 = assay: Cytotoxicity against human HCC2998 cells after 48 hrs by sulforhodamine B assay; type: functional; procedure, shortened: as §1
MCF7 [4] = assay: Antitumor activity against human MCF7 cells assessed as cell growth at 10 uM after 48 hrs by sulforhodamine B assay; type: functional; details: MCF7, 48 h, read-out: Activity
Procedure, shortened: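 NCI primary screen, single concentration 10^-5 M against MCF7, NCI-H460 and SF-268. Cells in RPMI 1640 with 5% FBS and 2 mM L-glutamine, seeded at 5000–40,000 cells/well by cell type, preincubated 24 h at 37 °C. Compound added at time zero, then 48 h incubation (5% CO2, 100% humidity). Growth read by sulforhodamine B optical density, reported as growth percentage.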

NCI-H322M = assay: Cytotoxicity against human NCI-H322M cells after 48 hrs by sulforhodamine B assay; type: functional; procedure, shortened: as §1
LOX IMVI = assay: Cytotoxicity against human LOXIMVI cells after 48 hrs by sulforhodamine B assay; type: functional; procedure, shortened: as §1
MCF7 [5] = assay: Cytotoxicity against human MCF7 cells after 48 hrs by sulforhodamine B assay; type: functional; procedure, shortened: as §1
[6] = (§2) Cytotoxicity against human Hs 578T cells after 48 hrs by sulforhodamine B assay; type: functional; procedure, shortened: as §1
HCT-15 = assay: Cytotoxicity against human HCT15 cells after 48 hrs by sulforhodamine B assay; type: functional; procedure, shortened: as §1
OVCAR-3 = assay: Cytotoxicity against human OVCAR-3 cells after 48 hrs by sulforhodamine B assay; type: functional; procedure, shortened: as §1
SF-268 = assay: Cytotoxicity against human SF268 cells after 48 hrs by sulforhodamine B assay; type: functional; procedure, shortened: as §1
UACC-62 = assay: Cytotoxicity against human UACC62 cells after 48 hrs by sulforhodamine B assay; type: functional; procedure, shortened: as §1
HCT-116 [7] = assay: Antitumor activity against human HCT116 cells xenografted in nude mouse; type: functional, cell-based
HOP-92 = assay: Cytotoxicity against human HOP92 cells after 48 hrs by sulforhodamine B assay; type: functional; details: for GI50: HOP-92, 48 h; procedure, shortened: as §1
NCI-H226 = assay: Cytotoxicity against human NCI-H226 cells after 48 hrs by sulforhodamine B assay; type: functional; details: for GI50: NCI-H226, 48 h; procedure, shortened: as §1
CCRF-CEM = assay: Cytotoxicity against human CCRF-CEM cells after 48 hrs by sulforhodamine B assay; type: functional; procedure, shortened: as §1
OVCAR-4 = assay: Cytotoxicity against human OVCAR4 cells after 48 hrs by sulforhodamine B assay; type: functional; procedure, shortened: as §1
HCT-116 [8] = assay: Cytotoxicity against human HCT116 cells after 48 hrs by sulforhodamine B assay; type: functional; details: HCT-116, 48 h; procedure, shortened: as §1
Hs-578T = assay: as §2; type: functional; procedure, shortened: as §1

Sequence of Cyclin-dependent kinase 1/cyclin B1 (P06493 whole entry): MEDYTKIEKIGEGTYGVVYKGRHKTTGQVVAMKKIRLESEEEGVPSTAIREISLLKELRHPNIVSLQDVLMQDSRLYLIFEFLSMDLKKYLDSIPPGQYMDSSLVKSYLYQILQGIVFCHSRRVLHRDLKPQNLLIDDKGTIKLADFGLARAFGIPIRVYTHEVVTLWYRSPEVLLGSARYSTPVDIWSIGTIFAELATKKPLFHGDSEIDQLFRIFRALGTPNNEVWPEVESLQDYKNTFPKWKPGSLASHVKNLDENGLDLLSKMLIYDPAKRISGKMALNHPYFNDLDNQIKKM
Sequence of Cyclin-dependent kinase 1/cyclin B1 (P14635 whole entry, further chain): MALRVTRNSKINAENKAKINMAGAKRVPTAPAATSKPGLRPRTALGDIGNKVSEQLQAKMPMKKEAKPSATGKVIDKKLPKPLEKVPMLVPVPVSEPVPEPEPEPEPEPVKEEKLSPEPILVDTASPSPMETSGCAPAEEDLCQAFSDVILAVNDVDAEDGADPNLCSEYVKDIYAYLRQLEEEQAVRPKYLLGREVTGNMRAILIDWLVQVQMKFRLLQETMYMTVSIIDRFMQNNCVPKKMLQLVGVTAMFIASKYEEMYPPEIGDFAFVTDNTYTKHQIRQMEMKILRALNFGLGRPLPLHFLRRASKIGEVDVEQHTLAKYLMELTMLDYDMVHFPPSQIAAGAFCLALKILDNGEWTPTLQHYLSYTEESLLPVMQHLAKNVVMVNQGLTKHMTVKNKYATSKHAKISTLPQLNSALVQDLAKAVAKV

Structure (SMILES): c1ccc(CSc2nn3c(Cc4ccccc4)nnc3s2)cc1
- IC50 [1]: 25 µM
- IC50 [2]: > 28 µM
- IC50 [3]: 18 µM

Structure (SMILES): c1ccc(Cc2nnc3sc(SSc4nn5c(Cc6ccccc6)nnc5s4)nn23)cc1
- IC50 [1]: 5.3 µM
- IC50 [2]: 15 µM
- IC50 [3]: 25 µM

Structure (SMILES): Cc1nnc2sc(SCc3ccccc3)nn12
- IC50 [1]: > 48 µM
- IC50 [2]: 16 µM
- IC50 [3]: > 120 µM

Structure (SMILES): Nc1nc(O)c(Cc2nn3c(COc4ccc(Cl)cc4)nnc3s2)s1
- pGI50 (HOP-62): inactive
- pGI50 (CAKI-1): inactive
- GI50 (SR): 49 µM
- pGI50 (BT-549): inactive
- GI50 (ACHN): 35.5 µM
- IC50 [1]: 0.91 µM
- IC50 [2]: 0.18 µM
- GI50 (KM12): 7.41 µM
- pGI50 (SNB-75): inactive
- pGI50 (RPMI8266): inactive
- GI50 (TK-10; TK-10, 48 h): 45.7 µM
- GI50 (SF-539; SF-539, 48 h): 39.8 µM
- GI50 (A498; A498, 48 h): 0.0537 µM
- pGI50 (HCC 2998): inactive
- growth at 10 µM (MCF7 [4]): 0%
- IC50 [3]: 3 µM
- GI50 (NCI-H322M): 11.2 µM
- GI50 (LOX IMVI): 3.63 µM
- GI50 (MCF7 [5]; MCF7, 48 h): > 100 µM
- GI50 [6]: 31.6 µM
- GI50 (HCT-15; HCT-15, 48 h): 0.741 µM
- pGI50 (OVCAR-3): inactive
- pGI50 (SF-268): inactive
- GI50 (UACC-62; UACC-62, 48 h): 31.6 µM
- Activity (HCT-116 [7]): Active
- GI50 (HOP-92): 97.7 µM

Structure (SMILES): Nc1ccc(-c2nn3c(Cc4ccccc4)nnc3s2)cc1
- IC50 [1]: > 120 µM
- IC50 [2]: > 28 µM
- IC50 [3]: 14 µM

Structure (SMILES): Cc1nnc2sc(NN)nn12
- IC50 [1]: 22 µM
- IC50 [2]: 11 µM
- IC50 [3]: > 120 µM

Structure (SMILES): CCSc1nn2c(C)nnc2s1
- IC50 [1]: > 120 µM
- IC50 [2]: 11 µM
- IC50 [3]: 14 µM

Structure (SMILES): NNc1nn2c(Cc3ccccc3)nnc2s1
- IC50 [1]: > 120 µM
- IC50 [2]: > 28 µM
- IC50 [3]: > 48 µM

Structure (SMILES): Sc1nn2c(Cc3ccccc3)nnc2s1
- IC50 [1]: 25 µM
- IC50 [2]: 23 µM
- IC50 [3]: 37 µM

Structure (SMILES): NNc1nn2c(COc3ccc(Cl)cc3)nnc2s1
- IC50 [1]: 28 µM
- IC50 [2]: 15 µM
- IC50 [3]: > 120 µM

Structure (SMILES): CCSc1nn2c(COc3ccc(Cl)cc3)nnc2s1
- IC50 [1]: > 48 µM
- IC50 [2]: 24 µM
- IC50 [3]: > 120 µM

Structure (SMILES): Cc1nnc2sc(Cc3n[nH]c4[nH]c(=S)[nH]c(=S)c34)nn12
- IC50 [1]: > 48 µM
- IC50 [2]: 24 µM
- IC50 [3]: 10 µM

Structure (SMILES): S=c1[nH]c(=S)c2c(Cc3nn4c(Cc5ccccc5)nnc4s3)n[nH]c2[nH]1
- IC50 [1]: 14 µM
- IC50 [2]: 24 µM
- IC50 [3]: > 48 µM

Structure (SMILES): Cc1nnc2sc(SSc3nn4c(C)nnc4s3)nn12
- IC50 [1]: 6.8 µM
- IC50 [2]: 23 µM
- IC50 [3]: 11 µM

Structure (SMILES): Clc1ccc(OCc2nnc3sc(SCc4ccccc4)nn23)cc1
- IC50 [1]: > 120 µM
- IC50 [2]: > 28 µM
- IC50 [3]: 37 µM

Structure (SMILES): Sc1nn2c(COc3ccc(Cl)cc3)nnc2s1
- pGI50 (HOP-62): inactive
- pGI50 (CAKI-1): inactive
- GI50 (SR): 95.5 µM
- GI50 (BT-549): 79.4 µM
- GI50 (NCI-H226): 89.1 µM
- GI50 (CCRF-CEM): 97.7 µM
- pGI50 (ACHN): inactive
- IC50 [1]: 0.9 µM
- IC50 [2]: 0.4 µM
- pGI50 (KM12): inactive
- pGI50 (SNB-75): inactive
- pGI50 (RPMI8266): inactive
- pGI50 (OVCAR-4): inactive
- pGI50 (TK-10): inactive
- pGI50 (SF-539): inactive
- pGI50 (A498): inactive
- pGI50 (HCC 2998): inactive
- GI50 (HCT-116 [8]): > 100 µM
- growth at 10 µM (MCF7 [4]): 0%
- pGI50 (NCI-H322M): inactive
- pGI50 (LOX IMVI): inactive
- pGI50 (MCF7 [5]): inactive
- GI50 [6]: 87.1 µM
- GI50 (OVCAR-3; OVCAR-3, 48 h): 81.3 µM
- pGI50 (SF-268): inactive
- pGI50 (UACC-62): inactive
- GI50 (HOP-92): 79.4 µM

Structure (SMILES): CCSc1nn2c(Cc3ccccc3)nnc2s1
- IC50 [1]: > 120 µM
- IC50 [2]: 24 µM
- IC50 [3]: > 48 µM

Structure (SMILES): Cc1nnc2sc(Cc3sc(N)nc3O)nn12
- pGI50 (HOP-62): inactive
- GI50 (CAKI-1; CAKI-1, 48 h): 63.1 µM
- pGI50 (SR): inactive
- pGI50 (BT-549): inactive
- GI50 (NCI-H226): 77.6 µM
- pGI50 (CCRF-CEM): inactive
- pGI50 (ACHN): inactive
- IC50 [1]: 12 µM
- IC50 [2]: 0.25 µM
- GI50 (KM12): 97.7 µM
- pGI50 (SNB-75): inactive
- pGI50 (OVCAR-4): inactive
- pGI50 (TK-10): inactive
- pGI50 (SF-539): inactive
- pGI50 (A498): inactive
- pGI50 (HCC 2998): inactive
- GI50 (HCT-116 [8]): 83.2 µM
- growth at 10 µM (MCF7 [4]): 130%
- IC50 [3]: 12 µM
- GI50 (NCI-H322M): 87.1 µM
- pGI50 (LOX IMVI): inactive
- pGI50 (MCF7 [5]): inactive
- pGI50 (Hs-578T): inactive
- pGI50 (HCT-15): inactive
- pGI50 (OVCAR-3): inactive
- pGI50 (SF-268): inactive
- pGI50 (UACC-62): inactive
- pGI50 (HOP-92): inactive

Structure (SMILES): Cc1nnc2sc(-c3ccc(N)cc3)nn12
- GI50 (HOP-62; HOP-62, 48 h): 87.1 µM
- pGI50 (CAKI-1): inactive
- pGI50 (SR): inactive
- GI50 (BT-549): > 100 µM
- pGI50 (NCI-H226): inactive
- pGI50 (CCRF-CEM): inactive
- pGI50 (ACHN): inactive
- IC50 [1]: > 120 µM
- IC50 [2]: 0.57 µM
- GI50 (KM12): > 100 µM
- GI50 (SNB-75; SNB-75, 48 h): 21.4 µM
- pGI50 (RPMI8266): inactive
- pGI50 (OVCAR-4): inactive
- pGI50 (SF-539): inactive
- pGI50 (A498): inactive
- pGI50 (HCC 2998): inactive
- growth at 10 µM (MCF7 [4]): 119%
- IC50 [3]: > 120 µM
- pGI50 (NCI-H322M): inactive
- pGI50 (LOX IMVI): inactive
- pGI50 (MCF7 [5]): inactive
- GI50 [6]: 89.1 µM
- pGI50 (HCT-15): inactive
- pGI50 (OVCAR-3): inactive
- pGI50 (SF-268): inactive
- pGI50 (UACC-62): inactive

Structure (SMILES): Nc1nc(O)c(Cc2nn3c(Cc4ccccc4)nnc3s2)s1
- IC50 [1]: > 120 µM
- IC50 [2]: 14 µM
- IC50 [3]: > 48 µM

Structure (SMILES): S=c1[nH]c(=S)c2c(Cc3nn4c(COc5ccc(Cl)cc5)nnc4s3)n[nH]c2[nH]1
- IC50 [1]: 29 µM
- IC50 [2]: 37 µM
- IC50 [3]: > 48 µM

Structure (SMILES): Cc1nnc2sc(S)nn12
- IC50 [1]: 19 µM
- IC50 [2]: 6.8 µM
- IC50 [3]: 23 µM
